# Results reported in ChEMBL document CHEMBL3407460, “Synthesis of novel thiazole-based 8,9-dihydro-7H-pyrimido[4,5-b][1,4]diazepines as potential antitumor and antifungal agents” (2015).
# Columns and labels:
# Assay type in all cases: functional
# [1] = Antitumor activity against human SF539 cells after 48 hrs by Sulforhodamine B assay; conditions: SF-539, 48 h
# Summary of the method: (§1)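 NCI 60-cell-line screen. Secondary five-dose test at 100, 10, 1.0, 0.1 and 0.01 µM with continuous drug exposure for 48 h. Cell growth was estimated by sulforhodamine B protein staining. […] LC50 was also reported.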
# [2] = system: K562; experiment: Antitumor activity against human K562 cells after 48 hrs by Sulforhodamine B assay; conditions: K562, 48 h; summary of the method: as §1
# [3] = system: DU-145; experiment: Antitumor activity against human DU145 cells after 48 hrs by Sulforhodamine B assay; conditions: DU-145, 48 h; summary of the method: as §1
# [4] = Antitumor activity against human OVCAR8 cells after 48 hrs by Sulforhodamine B assay; conditions: OVCAR-8, 48 h; summary of the method: as §1
# [5] = system: KM12; experiment: Antitumor activity against human KM12 cells after 48 hrs by Sulforhodamine B assay; conditions: KM12, 48 h; summary of the method: as §1
# [6] = Antitumor activity against human OVCAR5 cells after 48 hrs by Sulforhodamine B assay; conditions: OVCAR-5, 48 h; summary of the method: as §1
# [7] = Antitumor activity against human BT549 cells after 48 hrs by Sulforhodamine B assay; conditions: BT-549, 48 h; summary of the method: as §1
# [8] = Antitumor activity against human NCI-ADR-RES cells after 48 hrs by Sulforhodamine B assay; summary of the method: as §1
# [9] = system: MDA-MB-231; experiment: Antitumor activity against human MDA-MB-231 cells after 48 hrs by Sulforhodamine B assay; conditions: MDA-MB-231, 48 h; summary of the method: as §1
# [10] = system: SK-MEL-5; experiment: Antitumor activity against human SK-MEL-5 cells after 48 hrs by Sulforhodamine B assay; conditions: SK-MEL-5, 48 h; summary of the method: as §1
# [11] = system: HOP-62; experiment: Antitumor activity against human HOP62 cells after 48 hrs by Sulforhodamine B assay; conditions: HOP-62, 48 h; summary of the method: as §1
# [12] = system: IGROV-1; experiment: Antitumor activity against human IGROV1 cells after 48 hrs by Sulforhodamine B assay; conditions: IGROV-1, 48 h; summary of the method: as §1
# [13] = Antitumor activity against human HCT15 cells after 48 hrs by Sulforhodamine B assay; conditions: HCT-15, 48 h; summary of the method: as §1
# [14] = system: MCF7; experiment: Antitumor activity against human MCF7 cells after 48 hrs by Sulforhodamine B assay; conditions: MCF7, 48 h; summary of the method: as §1
# [15] = system: SW-620; experiment: Antitumor activity against human SW620 cells after 48 hrs by Sulforhodamine B assay; conditions: SW-620, 48 h; summary of the method: as §1
# [16] = system: NCI-H23; experiment: Antitumor activity against human NCI-H23 cells after 48 hrs by Sulforhodamine B assay; conditions: NCI-H23, 48 h; summary of the method: as §1
# [17] = Antitumor activity against human SF295 cells after 48 hrs by Sulforhodamine B assay; conditions: SF-295, 48 h; summary of the method: as §1
# [18] = system: SR; experiment: Antitumor activity against human SR cells after 48 hrs by Sulforhodamine B assay; summary of the method: as §1
# [19] = system: MDA-MB-435; experiment: Antitumor activity against human MDA-MB-435 cells after 48 hrs by Sulforhodamine B assay; conditions: MDA-MB-435, 48 h; summary of the method: as §1
# [20] = system: NCI-H226; experiment: Antitumor activity against human NCI-H226 cells after 48 hrs by Sulforhodamine B assay; conditions: NCI-H226, 48 h; summary of the method: as §1
# [21] = system: M14; experiment: Antitumor activity against human M14 cells after 48 hrs by Sulforhodamine B assay; conditions: M14, 48 h; summary of the method: as §1
# [22] = system: NCI-H460; experiment: Antitumor activity against human NCI-H460 cells after 48 hrs by Sulforhodamine B assay; conditions: NCI-H460, 48 h; summary of the method: as §1
# [23] = system: SF-268; experiment: Antitumor activity against human SF268 cells after 48 hrs by Sulforhodamine B assay; conditions: SF-268, 48 h; summary of the method: as §1
# [24] = Antitumor activity against human OVCAR3 cells after 48 hrs by Sulforhodamine B assay; conditions: OVCAR-3, 48 h; summary of the method: as §1
# [25] = Antitumor activity against human MOLT4 cells after 48 hrs by Sulforhodamine B assay; conditions: MOLT-4, 48 h; summary of the method: as §1
# [26] = system: SNB-75; experiment: Antitumor activity against human SNB75 cells after 48 hrs by Sulforhodamine B assay; conditions: SNB-75, 48 h; summary of the method: as §1
# [27] = system: SK-MEL-2; experiment: Antitumor activity against human SK-MEL-2 cells after 48 hrs by Sulforhodamine B assay; conditions: SK-MEL-2, 48 h; summary of the method: as §1
# [28] = system: Malme-3M; experiment: Antitumor activity against human MALME-3M cells after 48 hrs by Sulforhodamine B assay; summary of the method: as §1
# [29] = Antitumor activity against human SKOV3 cells after 48 hrs by Sulforhodamine B assay; conditions: SK-OV-3, 48 h; summary of the method: as §1
# [30] = system: A549; experiment: Antitumor activity against human A549 cells after 48 hrs by Sulforhodamine B assay; conditions: A549, 48 h; summary of the method: as §1
# [31] = system: SK-MEL-28; experiment: Antitumor activity against human SK-MEL-28 cells after 48 hrs by Sulforhodamine B assay; conditions: SK-MEL-28, 48 h; summary of the method: as §1
# [32] = Antitumor activity against human HCT116 cells after 48 hrs by Sulforhodamine B assay; conditions: HCT-116, 48 h; summary of the method: as §1
# [33] = Antitumor activity against human RPMI8226 cells after 48 hrs by Sulforhodamine B assay; conditions: RPMI-8226, 48 h; summary of the method: as §1
# [34] = system: T47D; experiment: Antitumor activity against human T47D cells after 48 hrs by Sulforhodamine B assay; summary of the method: as §1
# [35] = Antitumor activity against human UACC62 cells after 48 hrs by Sulforhodamine B assay; conditions: UACC-62, 48 h; summary of the method: as §1
# [36] = Antitumor activity against human LOXIMVI cells after 48 hrs by Sulforhodamine B assay; conditions: LOX IMVI; summary of the method: as §1
# [37] = Antitumor activity against human COLO205 cells after 48 hrs by Sulforhodamine B assay; conditions: COLO 205, 48 h; summary of the method: as §1
# [38] = system: MDA-MB-468; experiment: Antitumor activity against human MDA-MB-468 cells after 48 hrs by Sulforhodamine B assay; conditions: MDA-MB-468, 48 h; summary of the method: as §1
# [39] = Antitumor activity against human Hs 578T cells after 48 hrs by Sulforhodamine B assay; summary of the method: as §1
# [40] = read-out: LC50 (the source's name)
smiles,measurement,setting,value
Cc1ccc(C2=Nc3c(N)ncnc3NC(c3sc(Cl)nc3Cl)C2)cc1 (stereo not drawn),GI50,[1],2.69 µM
same,CC50,[1]; [40],33.1 µM
same,GI50,[2],1.68 µM
same,CC50,[2]; [40],> 100 µM
same,GI50,[3],11.2 µM
same,CC50,[3]; [40],52.4 µM
same,GI50,[4],4.8 µM
same,LC50 (concentration killing 50% of cells),[4],80.7 µM
same,GI50,[5],3.8 µM
same,CC50,[5]; [40],40.4 µM
same,GI50,[6],10.2 µM
same,LC50,[6],46.8 µM
same,GI50,[7],3.93 µM
same,CC50,[7]; [40],40.6 µM
same,GI50,[8],3.13 µM
same,CC50,[8]; [40],58.5 µM
same,GI50,[9],3.86 µM
same,LC50 (concentration killing 50% of cells),[9],42.1 µM
same,GI50,[10],3.69 µM
same,CC50,[10]; [40],37.3 µM
same,GI50,[11],3.72 µM
same,LC50 (concentration giving 50% net cell kill),[11],48.9 µM
same,GI50,[12],7.08 µM
same,CC50,[12]; [40],63.2 µM
same,GI50,[13],3.05 µM
same,CC50,[13]; [40],50.1 µM
same,GI50,[14],3.56 µM
same,CC50,[14]; [40],97.6 µM
same,GI50,[15],3.42 µM
same,CC50,[15]; [40],40.7 µM
same,GI50,[16],8.23 µM
same,LC50,[16],58.7 µM
same,GI50,[17],3.06 µM
same,CC50,[17]; [40],36.4 µM
same,GI50,[18],2.25 µM
same,CC50,[18]; [40],76.7 µM
same,GI50,[19],1.47 µM
same,CC50,[19]; [40],39 µM
same,GI50,[20],13.7 µM
same,CC50,[20]; [40],90.3 µM
same,GI50,[21],2.64 µM
same,CC50,[21]; [40],35.6 µM
same,GI50,[22],4.06 µM
same,LC50,[22],49.4 µM
same,GI50,[23],5.68 µM
same,CC50,[23]; [40],67.3 µM
same,GI50,[24],3.6 µM
same,CC50,[24]; [40],43.4 µM
same,GI50,[25],4.06 µM
same,LC50,[25],> 100 µM
same,GI50,[26],1.63 µM
same,LC50 (concentration killing 50% of cells),[26],38.1 µM
same,GI50,[27],2.98 µM
same,LC50,[27],35.6 µM
same,GI50,[28],6.33 µM
same,CC50,[28]; [40],44 µM
same,GI50,[29],3.6 µM
same,CC50,[29]; [40],43 µM
same,GI50,[30],5.02 µM
same,CC50,[30]; [40],52.5 µM
same,GI50,[31],4.26 µM
same,LC50,[31],42.8 µM
same,GI50,[32],3.7 µM
same,CC50,[32]; [40],37.3 µM
same,GI50,[33],4.99 µM
same,LC50 (concentration causing 50% net cell kill),[33],> 100 µM
same,GI50,[34],3.35 µM
same,CC50,[34]; [40],> 100 µM
same,GI50,[35],3.05 µM
same,LC50,[35],37.2 µM
same,GI50,[36],5.39 µM
same,CC50,[36]; [40],43.2 µM
same,GI50,[37],4.18 µM
same,CC50,[37]; [40],42.1 µM
same,GI50,[38],2.12 µM
same,LC50,[38],41.6 µM
same,GI50,[39],2.44 µM
same,CC50,[39]; [40],> 100 µM
